Assay results from ChEMBL document CHEMBL4028872, “Structure-Activity Relationship, Pharmacological Characterization, and Molecular Modeling of Noncompetitive Inhibitors of the Betaine/γ-Aminobutyric Acid Transporter 1 (BGT1)” (J Med Chem, 2017).

Tests used:
Type in all cases: cell-based
GABA transporter 2 = target: T1, GABA transporter 2 (Mus musculus, UniProt P31651); test: Inhibition of mouse BGT1 expressed in HEK293 cells assessed as reduction in [3H]GABA uptake after 3 mins by scintillation counting method; settings: read-out: IC50
T1 sequence (P31651 whole entry): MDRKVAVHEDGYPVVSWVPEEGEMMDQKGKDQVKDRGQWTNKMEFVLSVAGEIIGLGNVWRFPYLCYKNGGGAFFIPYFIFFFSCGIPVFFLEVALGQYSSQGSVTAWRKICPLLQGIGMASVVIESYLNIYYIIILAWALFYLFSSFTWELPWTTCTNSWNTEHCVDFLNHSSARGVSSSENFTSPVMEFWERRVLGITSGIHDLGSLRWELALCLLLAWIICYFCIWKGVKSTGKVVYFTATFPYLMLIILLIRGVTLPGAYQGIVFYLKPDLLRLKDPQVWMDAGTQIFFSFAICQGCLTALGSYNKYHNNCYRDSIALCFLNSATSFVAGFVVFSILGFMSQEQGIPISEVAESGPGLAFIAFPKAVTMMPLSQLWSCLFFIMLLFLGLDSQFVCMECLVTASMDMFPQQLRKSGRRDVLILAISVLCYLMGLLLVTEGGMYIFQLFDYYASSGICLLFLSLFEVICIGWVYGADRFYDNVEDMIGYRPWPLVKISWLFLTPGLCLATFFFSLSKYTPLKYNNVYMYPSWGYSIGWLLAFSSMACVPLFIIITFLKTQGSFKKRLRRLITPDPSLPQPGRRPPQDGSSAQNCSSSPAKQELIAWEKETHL
Method in brief: (§1)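 HEK293 lines stably expressing a single mouse GAT subtype, kept under blasticidin-S (5 µg/mL) selection. Cells were assayed about 24 h after plating with 30 nM [3H]GABA plus varying compound concentrations for 3 min at 37 °C in HBSS buffered with 20 mM HEPES (1 mM CaCl2, 1 mM MgCl2, pH 7.4). Cells were washed ice-cold and radioactivity counted. IC50 came from sigmoidal variable-slope fits.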

GABA transporter 3 = target: T2, GABA transporter 3 (Mus musculus, UniProt P31649); test: Inhibition of mouse GAT2 expressed in HEK293 cells assessed as reduction in [3H]GABA uptake after 3 mins by scintillation counting method
T2 sequence (P31649 whole entry): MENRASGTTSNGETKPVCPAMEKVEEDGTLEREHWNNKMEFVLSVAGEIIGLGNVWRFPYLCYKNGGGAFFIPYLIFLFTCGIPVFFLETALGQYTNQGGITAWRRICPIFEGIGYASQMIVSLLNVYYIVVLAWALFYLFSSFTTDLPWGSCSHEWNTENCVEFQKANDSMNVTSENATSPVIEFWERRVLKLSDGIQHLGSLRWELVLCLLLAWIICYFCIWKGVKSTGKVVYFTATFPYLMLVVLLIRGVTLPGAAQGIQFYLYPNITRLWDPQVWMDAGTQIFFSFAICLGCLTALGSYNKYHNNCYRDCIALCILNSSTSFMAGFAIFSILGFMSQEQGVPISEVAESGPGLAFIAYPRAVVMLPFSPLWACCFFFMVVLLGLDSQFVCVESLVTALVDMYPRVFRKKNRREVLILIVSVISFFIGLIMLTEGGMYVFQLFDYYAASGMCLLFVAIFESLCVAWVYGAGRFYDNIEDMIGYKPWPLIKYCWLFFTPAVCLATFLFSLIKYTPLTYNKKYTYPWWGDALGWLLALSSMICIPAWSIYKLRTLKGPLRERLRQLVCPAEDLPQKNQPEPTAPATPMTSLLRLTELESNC
Method in brief: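 HEK293 cells stably expressing mouse GAT2 were kept under blasticidin-S (5 µg/mL) selection. Ice-cold washes preceded scintillation counting. IC50 came from a variable-slope sigmoidal fit.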

[1] = target: Sodium- and chloride-dependent GABA transporter 1 (Mus musculus, UniProt P31648); test: Inhibition of mouse GAT1 expressed in HEK293 cells assessed as reduction in [3H]GABA uptake after 3 mins by scintillation counting method; method in brief: as §1
[2] = target: Sodium- and chloride-dependent GABA transporter 1 (Homo sapiens, UniProt P30531); settings: read-out: IC50
Chain of Sodium- and chloride-dependent GABA transporter 1 (Homo sapiens, UniProt P30531) (P30531 whole entry): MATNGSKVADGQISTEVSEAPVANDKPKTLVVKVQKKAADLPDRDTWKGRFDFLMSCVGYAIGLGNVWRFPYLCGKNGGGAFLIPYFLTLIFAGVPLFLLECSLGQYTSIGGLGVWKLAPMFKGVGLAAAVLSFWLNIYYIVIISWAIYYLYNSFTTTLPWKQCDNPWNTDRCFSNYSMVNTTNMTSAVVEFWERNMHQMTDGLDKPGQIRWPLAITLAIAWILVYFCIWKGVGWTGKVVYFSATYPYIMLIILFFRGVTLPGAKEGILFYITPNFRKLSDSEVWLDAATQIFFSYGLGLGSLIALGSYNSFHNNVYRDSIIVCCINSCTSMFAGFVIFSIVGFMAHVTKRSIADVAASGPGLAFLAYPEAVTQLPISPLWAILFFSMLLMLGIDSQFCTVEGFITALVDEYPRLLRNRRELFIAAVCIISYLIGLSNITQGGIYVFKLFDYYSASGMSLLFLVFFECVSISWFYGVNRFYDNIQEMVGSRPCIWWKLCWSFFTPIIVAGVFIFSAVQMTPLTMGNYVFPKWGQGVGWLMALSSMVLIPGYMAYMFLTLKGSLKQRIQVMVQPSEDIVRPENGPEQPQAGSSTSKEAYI

Row | Structure (SMILES) | IC50 (GABA transporter 2) [µM] | IC50 (GABA transporter 3) [µM] | IC50 [1] [µM] | IC50 [2] [µM]
1 | O=C(NC1CCN(Cc2cccc(Cl)c2)CC1)c1ccc(Cl)cc1Cl | > 300 | > 300 | > 300 | –
2 | COc1cccc(CN2CCC(NC(=O)c3cccnc3)CC2)c1 | > 1000 | > 1000 | > 1000 | –
3 | Cc1cccc(CN2CCC(NC(=O)c3ccc(Cl)cc3Cl)CC2)c1 | > 300 | > 300 | > 300 | –
4 | O=C(NC1CCN(Cc2ccccc2)CC1)c1ccc(Cl)cc1 | 77 | 590 | > 1000 | –
5 | O=C(NC1CCN(Cc2ccccc2)CC1)c1cccs1 | 179 | > 400 | > 400 | –
6 | COc1cccc(CN2CCC(NC(=O)c3ccc(Cl)cc3Cl)CC2)c1 | 26 | > 200 | > 200 | –
7 | O=C(NC1CCN(Cc2cccc(F)c2)CC1)c1ccc(Cl)cc1Cl | 34 | > 1000 | > 1000 | –
8 | O=C(NC1CCN(Cc2ccc3c(c2)OCO3)CC1)c1ccc(Cl)nc1Cl | 60 | > 300 | > 300 | –
9 | O=C(NC1CCN(Cc2cccc(O)c2)CC1)c1ccc(Cl)nc1Cl | > 300 | > 300 | > 300 | –
10 | Clc1ccc(CNC2CCN(Cc3ccccc3)CC2)c(Cl)c1 | 112 | > 400 | – | > 400
11 | O=C(NC1CCN(Cc2cccs2)CC1)c1ccc(Cl)nc1Cl | > 300 | > 300 | > 300 | –
12 | COc1cc(CN2CCC(NC(=O)c3ccc(Cl)cc3Cl)CC2)cc(OC)c1 | 30 | 1200 | > 1000 | –
13 | O=C(NC1CCN(Cc2ccccc2)CC1)c1cnccc1Cl | 39 | 150 | > 1000 | –
14 | NC(=O)c1cccc(CN2CCC(NC(=O)c3ccc(Cl)nc3Cl)CC2)c1 | > 300 | > 300 | > 300 | –
15 | O=C(NC1CCN(Cc2ccccc2)CC1)c1ccnc(Cl)c1 | 300 | > 1000 | > 1000 | –
16 | O=C(NC1CCN(Cc2ccccc2)CC1)c1ccncc1 | 1150 | > 1000 | > 1000 | –
17 | O=C(NC1CCN(Cc2c[nH]c3ccccc23)CC1)c1ccc(Cl)nc1Cl | 58 | > 300 | > 300 | –
18 | COc1cccc(CN2CCC(NC(=O)c3cccs3)CC2)c1 | 390 | > 400 | > 400 | –

Row | Structure (SMILES) | IC50 (GABA transporter 2) [µM] | IC50 (GABA transporter 3) [µM] | IC50 [1] [µM] | IC50 [2] [µM]
19 | COc1cccc(CN2CCC(NC(=O)c3cccnc3Cl)CC2)c1 | 1670 | > 1000 | > 1000 | –
20 | O=C(NC1CCN(Cc2cccc([N+](=O)[O-])c2)CC1)c1ccc(Cl)nc1Cl | > 300 | > 300 | > 300 | –
21 | O=C(O)c1cccc(CN2CCC(NC(=O)c3ccc(Cl)nc3Cl)CC2)c1 | > 300 | > 300 | > 300 | –
22 | O=C(NC1CCN(Cc2cc(Cl)cc(Cl)c2)CC1)c1ccc(Cl)cc1Cl | > 300 | > 300 | > 300 | –
23 | O=C(OC1CCN(Cc2ccccc2)CC1)c1ccc(Cl)cc1Cl | > 1000 | > 1000 | – | > 1000
24 | COc1cccc(CN2CCC(NC(=O)c3ccncc3)CC2)c1 | > 1000 | > 1000 | > 1000 | –
25 | O=C(NC1CCN(Cc2cccc(OCCO)c2)CC1)c1ccc(Cl)nc1Cl | > 300 | > 300 | > 300 | –
26 | O=C(NC1CCN(Cc2ccc(-c3ccccc3)cc2)CC1)c1ccc(Cl)nc1Cl | > 300 | > 300 | > 300 | –
27 | O=C(NC1CCN(Cc2ccccc2)CC1)c1cccnc1 | > 1000 | > 1000 | > 1000 | –
28 | O=C(NC1CCN(Cc2ccccc2)CC1)c1ccccc1Cl | 151 | > 400 | > 400 | –
29 | O=C(NC1CCN(Cc2cccc(OC(F)(F)F)c2)CC1)c1ccc(Cl)cc1Cl | 160 | > 1000 | > 1000 | –
30 | O=C(NC1CCN(Cc2ccc(OC(F)(F)F)cc2)CC1)c1ccc(Cl)cc1Cl | > 1000 | > 1000 | > 1000 | –
31 | COC(=O)c1cccc(CN2CCC(NC(=O)c3ccc(Cl)nc3Cl)CC2)c1 | > 300 | > 300 | > 300 | –
32 | Cc1cc(C)cc(CN2CCC(NC(=O)c3ccc(Cl)cc3Cl)CC2)c1 | > 300 | > 300 | > 300 | –
33 | O=C(OC1CCN(Cc2ccccc2)CC1)c1ccccc1 | 106 | 349 | – | > 1000
34 | O=C(NC1CCN(Cc2ccccc2)CC1)c1cccnc1Cl | 1650 | > 1000 | > 1000 | –
35 | COc1cccc(CN2CCC(NC(=O)c3ccc(Cl)nc3)CC2)c1 | 115 | 540 | > 1000 | –
